{"source": "ChEMBL document CHEMBL4406880", "about": "“Design, synthesis, and bioactivity of dihydropyrimidine derivatives as kinesin spindle protein inhibitors” (Bioorg Med Chem, 2019)", "format_in_all_cases": "functional", "key": {"EKVX": {"test_system": "EKVX", "test": "Growth inhibition of human EKVX cells incubated for 48 hrs by sulforhodamine B assay", "how_it_was_run": "(§1)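 NCI-60 five-dose mode: five tenfold dilutions (0.01, 0.1, 1, 10, 100 µM) are applied for 48 h to cells in RPMI 1640 with 5% FBS at 37 °C. Endpoint is TCA fixation with sulforhodamine B read at 515 nm. % growth comes from the 0 h and control absorbances. GI50 is the concentration giving a 50% reduction in net cell growth.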"}, "NCI-H522": {"test_system": "NCI-H522", "test": "Growth inhibition of human NCI-H522 cells incubated for 48 hrs by sulforhodamine B assay", "conditions": "NCI-H522, 48 h", "how_it_was_run": "(§2)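 NCI-60 five-dose SRB assay in RPMI 1640 with 5% FBS, 37 °C, 5% CO2. Compound given at five tenfold dilutions, 0.01–100 µM, for 48 h. Adherent cells fixed with TCA, suspension cells with 16% final TCA. Bound SRB read at 515 nm and growth calculated against time-zero and untreated controls. GI50 taken from dose–response curves as the concentration giving a 50% decrease in net cell growth.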"}, "KM12 [1]": {"test_system": "KM12", "test": "Growth inhibition of human KM12 cells incubated for 48 hrs by sulforhodamine B assay", "conditions": "KM12, 48 h", "how_it_was_run": "as §2"}, "OVCAR-5": {"test_system": "OVCAR-5", "test": "Growth inhibition of human OVCAR5 cells incubated for 48 hrs by sulforhodamine B assay", "conditions": "OVCAR-5, 48 h", "how_it_was_run": "(§3)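 NCI-60 five-dose SRB assay. Cells were exposed for 48 h to tenfold dilutions of 0.01, 0.1, 1, 10 and 100 µM, in RPMI 1640 with 5% FBS. Plates fixed with TCA at the time of drug addition served as the time-zero reference. GI50 is the concentration giving a 50% reduction in net growth. TGI is total growth inhibition. LC50 is a net 50% loss of the initial cells.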"}, "UO-31": {"test_system": "UO-31", "test": "Growth inhibition of human UO31 cells incubated for 48 hrs by sulforhodamine B assay", "conditions": "UO-31, 48 h", "how_it_was_run": "as §3"}, "SNB-19": {"test_system": "SNB-19", "test": "Growth inhibition of human SNB19 cells assessed as cell viability at 100 uM incubated for 48 hrs by sulforhodamine B assay", "conditions": "SNB-19, 48 h, read-out: Activity"}, "NCI-H322M": {"test_system": "NCI-H322M", "test": "Growth inhibition of human NCI-H322M cells assessed as cell viability at 100 uM incubated for 48 hrs by sulforhodamine B assay", "conditions": "read-out: Activity"}, "RXF 393": {"test_system": "RXF 393", "test": "Growth inhibition of human RXF393 cells assessed as cell viability at 1 uM incubated for 48 hrs by sulforhodamine B assay", "conditions": "RXF 393, 48 h, read-out: Activity"}, "IGROV-1": {"test_system": "IGROV-1", "test": "Growth inhibition of human IGROV1 cells assessed as cell viability at 1 uM incubated for 48 hrs by sulforhodamine B assay", "conditions": "IGROV-1, 48 h, read-out: Activity"}, "SNB-75 [2]": {"test_system": "SNB-75", "test": "Growth inhibition of human SNB75 cells assessed as cell viability at 1 uM incubated for 48 hrs by sulforhodamine B assay", "conditions": "SNB-75, 48 h, read-out: Activity"}, "SF-539": {"test_system": "SF-539", "test": "Growth inhibition of human SF539 cells assessed as cell viability at 1 uM incubated for 48 hrs by sulforhodamine B assay", "conditions": "SF-539, 48 h, read-out: Activity"}, "KM12 [3]": {"test_system": "KM12", "test": "Growth inhibition of human KM12 cells assessed as cell viability at 1 uM incubated for 48 hrs by sulforhodamine B assay", "conditions": "KM12, 48 h, read-out: Activity"}, "HOP-62": {"test_system": "HOP-62", "test": "Growth inhibition of human HOP62 cells assessed as cell viability at 1 uM incubated for 48 hrs by sulforhodamine B assay", "conditions": "HOP-62, 48 h, read-out: Activity"}, "MOLT-4": {"test_system": "MOLT-4", "test": "Growth inhibition of human MOLT4 cells assessed as cell viability at 1 uM incubated for 48 hrs by sulforhodamine B assay", "conditions": "MOLT-4, 48 h, read-out: Activity"}, "OVCAR-3": {"test_system": "OVCAR-3", "test": "Growth inhibition of human OVCAR3 cells assessed as cell viability at 0.1 uM incubated for 48 hrs by sulforhodamine B assay", "conditions": "OVCAR-3, 48 h, read-out: Activity"}, "M14": {"test_system": "M14", "test": "Growth inhibition of human M14 cells assessed as cell viability at 0.1 uM incubated for 48 hrs by sulforhodamine B assay", "conditions": "M14, 48 h, read-out: Activity"}, "LOX IMVI": {"test_system": "LOX IMVI", "test": "Growth inhibition of human LOXIMVI cells assessed as cell viability at 0.1 uM incubated for 48 hrs by sulforhodamine B assay", "conditions": "read-out: Activity"}, "U-251": {"test_system": "U-251", "test": "Growth inhibition of human U251 cells assessed as cell viability at 0.1 uM incubated for 48 hrs by sulforhodamine B assay", "conditions": "U-251, 48 h, read-out: Activity"}, "SF-295": {"test_system": "SF-295", "test": "Growth inhibition of human SF295 cells assessed as cell viability at 0.1 uM incubated for 48 hrs by sulforhodamine B assay", "conditions": "SF-295, 48 h, read-out: Activity"}, "T47D": {"test_system": "T47D", "test": "Growth inhibition of human T47D cells assessed as cell viability at 0.001 uM incubated for 48 hrs by sulforhodamine B assay relative to control", "conditions": "read-out: Activity"}, "MDA-MB-231": {"test_system": "MDA-MB-231", "test": "Growth inhibition of human MDA-MB-231 cells assessed as cell viability at 0.001 uM incubated for 48 hrs by sulforhodamine B assay relative to control", "conditions": "MDA-MB-231, 48 h, read-out: Activity"}, "SK-MEL-2": {"test_system": "SK-MEL-2", "test": "Growth inhibition of human SK-MEL-2 cells assessed as cell viability at 0.001 uM incubated for 48 hrs by sulforhodamine B assay relative to control", "conditions": "SK-MEL-2, 48 h, read-out: Activity"}, "SNB-75 [4]": {"test_system": "SNB-75", "test": "Growth inhibition of human SNB75 cells assessed as cell viability at 0.001 uM incubated for 48 hrs by sulforhodamine B assay relative to control", "conditions": "SNB-75, 48 h, read-out: Activity"}, "HOP-92": {"test_system": "HOP-92", "test": "Growth inhibition of human HOP92 cells assessed as cell viability at 0.001 uM incubated for 48 hrs by sulforhodamine B assay relative to control", "conditions": "HOP-92, 48 h, read-out: Activity"}, "786-0": {"test_system": "786-0", "test": "Growth inhibition of human 786-0 cells assessed as cell viability at 100 uM incubated for 48 hrs by sulforhodamine B assay", "conditions": "786-0, 48 h, read-out: Activity", "how_it_was_run": "as §1"}, "A498": {"test_system": "A498", "test": "Growth inhibition of human A498 cells assessed as cell viability at 100 uM incubated for 48 hrs by sulforhodamine B assay", "conditions": "A498, 48 h, read-out: Activity", "how_it_was_run": "as §1"}, "[5]": {"conditions": "read-out: LC50 (the source's name)"}, "[6]": {"conditions": "read-out: pLC50 (the source's name) (converted)"}}, "data": [{"smiles": "CC1=C(C(=O)OCc2ccccc2)C(c2ccc3c(c2)OCO3)n2c(nc3ccccc32)N1", "note": "(racemic)", "values": [{"measurement": "GI50", "setting": "EKVX; read-out: GI50", "result": 0.69, "unit": "µM"}, {"measurement": "LC50", "setting": "EKVX; read-out: LC50", "result": "> 100", "unit": "µM"}, {"measurement": "TGI", "setting": "EKVX; read-out: TGI", "result": "> 100", "unit": "µM"}, {"measurement": "GI50", "setting": "EKVX; read-out: pGI50 (converted)", "result": 0.692, "unit": "µM"}, {"measurement": "LC50", "setting": "EKVX; read-out: pLC50 (converted)", "result": "> 100", "unit": "µM"}, {"measurement": "TGI", "setting": "EKVX; read-out: pTGI", "result": "> 100", "unit": "µM"}, {"measurement": "GI50", "setting": "NCI-H522; read-out: GI50", "result": 0.14, "unit": "µM"}, {"measurement": "CC50", "setting": "NCI-H522; [5]", "result": "> 100", "unit": "µM"}, {"measurement": "TGI", "setting": "NCI-H522; read-out: TGI", "result": 33.2, "unit": "µM"}, {"measurement": "GI50", "setting": "NCI-H522; read-out: pGI50 (converted)", "result": 0.135, "unit": "µM"}, {"measurement": "CC50", "setting": "NCI-H522; [6]", "result": "> 100", "unit": "µM"}, {"measurement": "TGI", "setting": "NCI-H522; read-out: pTGI (converted)", "result": 33.1, "unit": "µM"}, {"measurement": "GI50", "setting": "KM12 [1]; read-out: GI50", "result": 0.34, "unit": "µM"}, {"measurement": "LC50", "setting": "KM12 [1]; read-out: LC50", "result": "> 100", "unit": "µM"}, {"measurement": "TGI", "setting": "KM12 [1]; read-out: TGI", "result": "> 100", "unit": "µM"}, {"measurement": "GI50", "setting": "KM12 [1]; read-out: pGI50 (converted)", "result": 0.339, "unit": "µM"}, {"measurement": "LC50", "setting": "KM12 [1]; read-out: pLC50 (converted)", "result": "> 100", "unit": "µM"}, {"measurement": "TGI", "setting": "KM12 [1]; read-out: pTGI", "result": "> 100", "unit": "µM"}, {"measurement": "GI50", "setting": "OVCAR-5; read-out: GI50", "result": "> 100", "unit": "µM"}, {"measurement": "CC50", "setting": "OVCAR-5; [5]", "result": "> 100", "unit": "µM"}, {"measurement": "TGI", "setting": "OVCAR-5; read-out: TGI", "result": "> 100", "unit": "µM"}, {"measurement": "GI50", "setting": "OVCAR-5; read-out: pGI50 (converted)", "result": "> 100", "unit": "µM"}, {"measurement": "CC50", "setting": "OVCAR-5; [6]", "result": "> 100", "unit": "µM"}, {"measurement": "TGI", "setting": "OVCAR-5; read-out: pTGI", "result": "> 100", "unit": "µM"}, {"measurement": "GI50", "setting": "UO-31; read-out: GI50", "result": 0.59, "unit": "µM"}, {"measurement": "CC50", "setting": "UO-31; [5]", "result": "> 100", "unit": "µM"}, {"measurement": "GI50", "setting": "UO-31; read-out: pGI50 (converted)", "result": 0.589, "unit": "µM"}, {"measurement": "CC50", "setting": "UO-31; [6]", "result": "> 100", "unit": "µM"}, {"measurement": "TGI", "setting": "UO-31; read-out: pTGI (converted)", "result": 63.1, "unit": "µM"}, {"measurement": "viability at 100 µM", "setting": "SNB-19", "result": 28, "unit": "%"}, {"measurement": "viability at 100 µM", "setting": "NCI-H322M", "result": 50, "unit": "%"}, {"measurement": "viability at 1 µM", "setting": "RXF 393", "result": 7, "unit": "%"}, {"measurement": "viability at 1 µM", "setting": "IGROV-1", "result": 39, "unit": "%"}, {"measurement": "viability at 1 µM", "setting": "SNB-75 [2]", "result": -8, "unit": "%"}, {"measurement": "viability at 1 µM", "setting": "SF-539", "result": 13, "unit": "%"}, {"measurement": "viability at 1 µM", "setting": "KM12 [3]", "result": 19, "unit": "%"}, {"measurement": "viability at 1 µM", "setting": "HOP-62", "result": 44, "unit": "%"}, {"measurement": "viability at 1 µM", "setting": "MOLT-4", "result": 43, "unit": "%"}, {"measurement": "viability at 0.1 µM", "setting": "OVCAR-3", "result": 85, "unit": "%"}, {"measurement": "viability at 0.1 µM", "setting": "M14", "result": 90, "unit": "%"}, {"measurement": "viability at 0.1 µM", "setting": "LOX IMVI", "result": 93, "unit": "%"}, {"measurement": "viability at 0.1 µM", "setting": "U-251", "result": 96, "unit": "%"}, {"measurement": "viability at 0.1 µM", "setting": "SF-295", "result": 87, "unit": "%"}, {"measurement": "viability at 0.001 µM", "setting": "T47D", "result": 82, "unit": "%"}, {"measurement": "viability at 0.001 µM", "setting": "MDA-MB-231", "result": 97, "unit": "%"}, {"measurement": "viability at 0.001 µM", "setting": "SK-MEL-2", "result": 97, "unit": "%"}, {"measurement": "viability at 0.001 µM", "setting": "SNB-75 [4]", "result": 61, "unit": "%"}, {"measurement": "viability at 0.001 µM", "setting": "HOP-92", "result": 67, "unit": "%"}, {"measurement": "viability at 100 µM", "setting": "786-0", "result": 22, "unit": "%"}, {"measurement": "viability at 100 µM", "setting": "A498", "result": 37, "unit": "%"}]}]}
